One block for each compound: values may come before it.
Key:
rat mGlu1 = rat mGlu1 (Rattus norvegicus, UniProt P23385); experiment: rat mGlu1 calcium mobilization assay; assay type: cell-based; conditions: for mGlu1 pIC50 (± SEM): Calcium mobilization assay, rat mGlu1, NAM; for mGlu1 NAM activity (in words): top concentration tested 30 μM
[1] = Rat IP PK time course study; assay type: in vivo, male Sprague-Dawley rats; conditions: rats; IP 10 mg/kg
In short: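 Male Sprague-Dawley rats received a single 10 mg/kg IP dose, with 2 animals per time point. Plasma was followed over time for Tmax, Cmax and AUC. Brain and plasma were taken at 15 min to give Kp and Kp,uu. Unbound brain concentration was estimated from these exposures combined with fraction unbound from equilibrium dialysis.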

Rat IV PK = assay type: in vivo, male Sprague-Dawley rats; conditions: male, Sprague-Dawley, plasma, 0.2 mg/kg
In short: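 Male Sprague-Dawley rats were dosed IV with 2 animals per time point. The plasma concentration–time profile gave half-life, plasma clearance and steady-state volume of distribution.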

[2] = system: remaining six members of the mGlu family; experiment: mGlu selectivity fold-shift experiments on orthosteric agonist CRC; assay type: cell-based
369 kinases = experiment: kinase panel of 369 kinases; assay type: biochemical; conditions: 10 μM
rat mGlu5 = rat mGlu5 (Rattus norvegicus, UniProt P31424); experiment: rat mGlu5 calcium mobilization assay; assay type: cell-based
Chain of rat mGlu5 (P31424 21-1203): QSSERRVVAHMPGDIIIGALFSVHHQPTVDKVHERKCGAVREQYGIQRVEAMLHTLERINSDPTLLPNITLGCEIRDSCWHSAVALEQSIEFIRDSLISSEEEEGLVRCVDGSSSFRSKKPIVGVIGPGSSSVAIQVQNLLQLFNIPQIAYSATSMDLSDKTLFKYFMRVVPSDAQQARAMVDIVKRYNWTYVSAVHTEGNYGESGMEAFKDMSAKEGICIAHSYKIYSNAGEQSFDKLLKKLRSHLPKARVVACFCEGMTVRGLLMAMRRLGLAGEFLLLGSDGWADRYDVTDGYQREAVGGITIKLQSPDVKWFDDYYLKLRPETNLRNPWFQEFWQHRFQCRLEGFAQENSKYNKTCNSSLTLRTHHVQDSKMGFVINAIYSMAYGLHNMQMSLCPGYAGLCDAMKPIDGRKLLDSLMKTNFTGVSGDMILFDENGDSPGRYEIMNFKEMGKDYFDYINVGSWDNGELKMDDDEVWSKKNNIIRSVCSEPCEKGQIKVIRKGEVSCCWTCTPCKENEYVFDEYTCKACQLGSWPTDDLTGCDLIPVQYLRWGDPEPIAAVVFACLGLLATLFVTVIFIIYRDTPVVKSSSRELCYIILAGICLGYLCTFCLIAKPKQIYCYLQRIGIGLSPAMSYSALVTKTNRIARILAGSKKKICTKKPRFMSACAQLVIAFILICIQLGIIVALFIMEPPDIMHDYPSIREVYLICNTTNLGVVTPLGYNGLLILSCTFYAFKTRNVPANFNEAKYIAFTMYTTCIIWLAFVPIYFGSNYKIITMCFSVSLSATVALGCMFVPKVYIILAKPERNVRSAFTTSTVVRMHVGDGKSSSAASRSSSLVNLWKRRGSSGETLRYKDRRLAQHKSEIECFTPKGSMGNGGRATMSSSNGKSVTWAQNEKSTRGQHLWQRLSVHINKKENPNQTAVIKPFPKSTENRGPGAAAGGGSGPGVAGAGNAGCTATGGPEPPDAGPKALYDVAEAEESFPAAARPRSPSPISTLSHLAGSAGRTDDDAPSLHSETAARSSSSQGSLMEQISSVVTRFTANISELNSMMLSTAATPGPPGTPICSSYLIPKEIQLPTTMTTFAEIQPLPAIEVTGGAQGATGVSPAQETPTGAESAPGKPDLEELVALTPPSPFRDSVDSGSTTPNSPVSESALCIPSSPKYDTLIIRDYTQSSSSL

[3] = Mouse IP PK time course study; assay type: in vivo, male CD-1 mice; conditions: mice; IP 30 mg/kg
In short: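 Tissue distribution was run in parallel under the same conditions, with brain and plasma taken at 30 min to give Kp and Kp,uu. Unbound brain concentration was estimated from these exposures combined with fraction unbound from equilibrium dialysis.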

[4] = system: 68 clinically relevant targets; experiment: radioligand binding assay panel of 68 clinically relevant targets; conditions: 10 μM; significant = greater than or equal to 50% inhibition of binding
In short: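 Test compound was screened at a single 10 μM concentration for displacement of radioligand binding at each panel target. Inhibition of binding of at least 50% was counted as a significant response.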

Chain of rat mGlu1 (P23385 19-1199): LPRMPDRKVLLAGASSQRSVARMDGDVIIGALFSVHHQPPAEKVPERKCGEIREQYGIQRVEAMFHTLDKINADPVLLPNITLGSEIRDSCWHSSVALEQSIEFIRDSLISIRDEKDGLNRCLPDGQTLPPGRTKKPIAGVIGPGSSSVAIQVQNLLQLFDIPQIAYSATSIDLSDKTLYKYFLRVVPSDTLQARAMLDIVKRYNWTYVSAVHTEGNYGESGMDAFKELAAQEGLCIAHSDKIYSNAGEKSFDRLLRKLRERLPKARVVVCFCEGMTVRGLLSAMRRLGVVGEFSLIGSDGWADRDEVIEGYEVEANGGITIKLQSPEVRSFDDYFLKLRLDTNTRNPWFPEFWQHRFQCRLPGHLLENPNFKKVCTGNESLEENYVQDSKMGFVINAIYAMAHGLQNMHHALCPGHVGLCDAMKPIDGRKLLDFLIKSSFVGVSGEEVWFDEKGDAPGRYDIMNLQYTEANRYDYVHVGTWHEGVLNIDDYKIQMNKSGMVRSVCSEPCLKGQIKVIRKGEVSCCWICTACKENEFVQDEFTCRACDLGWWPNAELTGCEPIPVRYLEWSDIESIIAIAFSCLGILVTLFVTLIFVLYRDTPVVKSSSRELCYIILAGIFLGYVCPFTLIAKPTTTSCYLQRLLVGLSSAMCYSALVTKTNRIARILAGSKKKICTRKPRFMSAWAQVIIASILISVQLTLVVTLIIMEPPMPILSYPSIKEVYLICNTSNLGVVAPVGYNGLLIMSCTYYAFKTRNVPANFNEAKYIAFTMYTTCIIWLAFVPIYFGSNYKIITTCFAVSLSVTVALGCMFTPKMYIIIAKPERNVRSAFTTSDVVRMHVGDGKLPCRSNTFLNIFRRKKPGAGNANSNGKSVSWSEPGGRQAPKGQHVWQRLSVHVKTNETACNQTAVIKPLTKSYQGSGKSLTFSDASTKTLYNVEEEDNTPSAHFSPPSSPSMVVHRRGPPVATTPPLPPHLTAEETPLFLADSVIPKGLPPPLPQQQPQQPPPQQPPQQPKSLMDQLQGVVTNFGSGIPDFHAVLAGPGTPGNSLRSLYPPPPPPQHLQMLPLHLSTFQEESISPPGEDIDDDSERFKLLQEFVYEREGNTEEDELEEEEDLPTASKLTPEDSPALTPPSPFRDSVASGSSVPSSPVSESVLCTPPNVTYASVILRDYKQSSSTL

Structure (SMILES): C[C@H](Nc1ncnc2c1nn1ccccc21)C1CC1 [Compound 12]
mGlu1 pIC50 (± SEM) (rat mGlu1): < 4.5

Structure (SMILES): CC1(C)CCC(Nc2ncnc3c2nn2ccccc32)CC1 [Compound 29, N-(4,4-dimethylcyclohexyl)pyrido[1′,2′:1,5]pyrazolo[4,3-d]pyrimidin-4-amine]
estimated unbound brain concentration [1]: approximately 100 nM
Vd (Rat IV PK): 3.1 L/kg
effect on the orthosteric agonist concentration-response curve (fold-shift) ([2]; 10 μM, remaining six mGlus): no significant effects were observed
selectivity for the group I mGlu receptors ([2]; versus remaining six mGlus): > 75 fold
number of kinases of 369 inhibited more than 50% (369 kinases): eight
mGlu5 pIC50 (± SEM) (rat mGlu5; Calcium mobilization assay, rat mGlu5, NAM): 6.89 ± 0.29
estimated unbound brain concentration [3]: approximately 100 nM
number of the 68 targets with no significant responses [4]: 62

Structure (SMILES): CC(C)(C)CCNc1ncnc2c1nn1ccccc21 [Compound 18]
mGlu5 NAM potency relative to mGlu1 NAM activity (rat mGlu5; rat mGlu5 vs rat mGlu1): approximately ten-fold less

Structure (SMILES): CCC(C)(C)Nc1ncnc2c1nn1ccccc21 [Compound 19]
mGlu1 NAM activity (in words) (rat mGlu1): only a weak mGlu1 NAM, inhibiting the glutamate response only at the top concentration tested

Structure (SMILES): CC(C)Nc1nc(N[C@H]2CC[C@H](C)CC2)c2nn3ccccc3c2n1 [Compound 44]
mGlu1 pIC50 (± SEM) (rat mGlu1): < 4.5

Further lines, results first:

mGlu1 pIC50 (± SEM) (rat mGlu1): < 4.5
Structure (SMILES): CNc1nc(N[C@H]2CC[C@H](C)CC2)c2nn3ccccc3c2n1 [Compound 42]

mGlu1 pIC50 (± SEM) (rat mGlu1): < 4.5
Structure (SMILES): CN(C)c1nc(N[C@H]2CC[C@H](C)CC2)c2nn3ccccc3c2n1 [Compound 43]

mGlu1 NAM activity (in words) (rat mGlu1): weak mGlu1 NAM activity
Structure (SMILES): C[C@H]1CC[C@H](Nc2nc(N)nc3c2nn2ccccc32)CC1 [Compound 41]

Reference: article PMC4824313 (Bioorganic & medicinal chemistry letters, 2016)
